Results: ChEMBL document CHEMBL1139486, “Novel benzopyridothiadiazepines as potential active antitumor agents” (J Med Chem, 2005)

Tested on: L1210
Test: Cell cycle perturbations in mouse L1210 cells assessed as accumulation in G2+M phase after 21 hrs at 0.5 uM relative to control
Assay type: functional
Details: not given
Work on `COc1ccc(CCN2C=CC=C3C2=Nc2ccc(Cl)cc2N(C)S3(=O)=O)cc1` yielded an Activity of 21%.

Tested on: P388
Test: Antiproliferative activity against P388 cells
Assay type: functional, Mus musculus
Details: not given
Compound `COc1ccc(CCN2C=CC=C3C2=Nc2ccccc2S(=O)(=O)N3C)cc1` has an Activity of 0.33 µM.

Biological target: Tubulin
Test: Inhibition of tubulin polymerization
Assay type: protein-complex assay, Homo sapiens
Details: not given
`COc1ccc(CCN2C=CC=C3C2=Nc2ccccc2S(=O)(=O)N3C)cc1` showed an IC50 of 3.8 µM.
For `COc1ccc(CCN2C=CC=C3C2=Nc2ccccc2N(C)S3(=O)=O)cc1`, the IC50 was 2.4 µM.

Tested on: L1210
Test: Cell cycle perturbations in mouse L1210 cells assessed as accumulation in G1 phase after 21 hrs at 1 uM relative to control
Assay type: functional
Details: not given
In the case of `COc1ccc(CCN2C=CC=C3C2=Nc2ccccc2S(=O)(=O)N3C)cc1`, the Activity is reported as 6%.
Compound `COc1ccc(CCN2C=CC=C3C2=Nc2cc(Cl)ccc2N(C)S3(=O)=O)cc1` has an Activity of 8%.

Tested on: L1210
Test: Cell cycle perturbations in mouse L1210 cells assessed as accumulation in 8N phase after 21 hrs at 1 uM relative to control
Assay type: functional
Details: not given
Work on `COc1ccc(CCN2C=CC=C3C2=Nc2ccccc2S(=O)(=O)N3C)cc1` yielded an Activity of 54%.
`COc1ccc(CCN2C=CC=C3C2=Nc2cc(Cl)ccc2N(C)S3(=O)=O)cc1` gave an Activity of 63%.

Tested on: L1210
Test: Cell cycle perturbations in mouse L1210 cells assessed as accumulation in S phase after 21 hrs at 2.5 uM relative to control
Assay type: functional
Details: not given
`COc1ccc(CCN2C=CC=C3C2=Nc2ccc(Cl)cc2S(=O)(=O)N3C)cc1` gave an Activity of 6%.

Tested on: L1210
Test: Cell cycle perturbations in mouse L1210 cells assessed as accumulation in S phase after 21 hrs at 2 uM relative to control
Assay type: functional
Details: not given
In short: (§1)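 L1210 cells in RPMI 1640 with 10% fetal calf serum, 2 mM L-glutamine, antibiotics and 10 mM HEPES (pH 7.4) were exposed for 21 h (two doubling times). They were fixed in 70% ethanol and stained 30 min at 20 °C in D-PBS with […] RNAse and […] propidium iodide. 10⁴ cells per sample were analysed by flow cytometry for % G1, S, G2+M and 8N.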
`COc1ccc(CCN2C=CC=C3C2=Nc2cc(C)ccc2N(C)S3(=O)=O)cc1` showed an Activity of 2%.

Tested on: L1210
Test: Cell cycle perturbations in mouse L1210 cells assessed as accumulation in S phase after 21 hrs at 0.2 uM relative to control
Assay type: functional
Details: not given
Work on `COc1ccc(CCN2C=CC=C3C2=Nc2ccccc2N(C)S3(=O)=O)cc1` yielded an Activity of 8%.

Tested on: L1210
Test: Antiproliferative activity against mouse L1210 cells after 48 hrs relative control
Assay type: functional, cell-based
Details: L1210, 48 h
In short: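 L1210 cells grown in RPMI 1640 with 10% fetal calf serum, 2 mM L-glutamine, penicillin/streptomycin and 10 mM HEPES (pH 7.4). Cells were exposed 48 h to graded drug concentrations, then MTT was added for 4 h at 37 °C. Formazan was dissolved in DMSO and OD read at 540 nm. IC50 came from linear regression on the linear part of the dose-response curve, in triplicate.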
`COc1ccc(CN2C=CC=C3C2=Nc2ccccc2S(=O)(=O)N3C)cc1` gave an IC50 greater than 10 µM.
For `COc1ccc(CCN2C=CC=C3C2=Nc2ccccc2S(=O)(=O)N3C)cc1`, the IC50 was 0.3 µM.
Work on `COc1ccc(CCCN2C=CC=C3C2=Nc2ccc(Cl)cc2S(=O)(=O)N3C)cc1` yielded an IC50 greater than 10 µM.
In the case of `COc1cc(CCN2C=CC=C3C2=Nc2ccccc2S(=O)(=O)N3C)cc(OC)c1OC`, the IC50 is reported as greater than 10 µM.
Work on `CCN(CC)CCN1c2ccccc2N=C2C(=CC=CN2CCc2ccc(OC)cc2)S1(=O)=O` yielded an IC50 greater than 10 µM.
In the case of `COc1ccc(CCN2c3cc(Cl)ccc3N(C)S(=O)(=O)c3cccnc32)cc1`, the IC50 is reported as greater than 100 µM.
Compound `COc1ccc(CN2C=CC=C3C2=Nc2cc(C(F)(F)F)ccc2S(=O)(=O)N3C)cc1` has an IC50 greater than 10 µM.
With `COc1ccc(CCN2C=CC=C3C2=Nc2ccc(Cl)cc2S(=O)(=O)N3C)cc1` the IC50 was 1.3 µM.
For `COc1ccc(CCN2C=CC=C3C2=Nc2cc(OC)ccc2S(=O)(=O)N3C)cc1`, the IC50 was greater than 10 µM.
With `COc1ccc(CCN2c3ccccc3S(=O)(=O)N(C)c3cccnc32)cc1` the IC50 was greater than 10 µM.
In the case of `COc1ccc(CCN2C=CC=C3C2=Nc2ccccc2N(C)S3(=O)=O)cc1`, the IC50 is reported as 0.11 µM.
Compound `COc1ccc(CCN2C=CC=C3C2=Nc2cc(Cl)ccc2N(C)S3(=O)=O)cc1` has an IC50 of 0.19 µM.
For `COc1ccc(CCN2C=CC=C3C2=Nc2cc(C)ccc2N(C)S3(=O)=O)cc1`, the IC50 was 0.41 µM.
In the case of `COc1ccc(CCN2C=CC=C3C2=Nc2ccc(Cl)cc2N(C)S3(=O)=O)cc1`, the IC50 is reported as 0.23 µM.

Tested on: not listed separately
Test: Antiproliferative activity against KB3-1 cells
Assay type: functional, Homo sapiens, KB 3-1
Details: not given
Compound `COc1ccc(CCN2C=CC=C3C2=Nc2ccccc2S(=O)(=O)N3C)cc1` has an Activity of 0.24 µM.

Tested on: IGROV-1
Test: Antiproliferative activity against IGROV1 cells
Assay type: functional, Homo sapiens
Details: not given
With `COc1ccc(CCN2C=CC=C3C2=Nc2ccccc2S(=O)(=O)N3C)cc1` the Activity was 0.34 µM.

Tested on: DU-145
Test: Antiproliferative activity against DU145 cells
Assay type: functional, Homo sapiens
Details: not given
Compound `COc1ccc(CCN2C=CC=C3C2=Nc2ccccc2S(=O)(=O)N3C)cc1` has an Activity of 0.55 µM.
In the case of `COc1ccc(CCN2C=CC=C3C2=Nc2ccccc2N(C)S3(=O)=O)cc1`, the Activity is reported as 0.14 µM.

Tested on: L1210
Test: Cell cycle perturbations in mouse L1210 cells assessed as accumulation in G2+M phase after 21 hrs at 2.5 uM relative to control
Assay type: functional
Details: not given
Work on `COc1ccc(CCN2C=CC=C3C2=Nc2ccc(Cl)cc2S(=O)(=O)N3C)cc1` yielded an Activity of 24%.

Tested on: L1210
Test: Cell cycle perturbations in mouse L1210 cells assessed as accumulation in G2+M phase after 21 hrs at 2 uM relative to control
Assay type: functional
Details: not given
In short: as §1
In the case of `COc1ccc(CCN2C=CC=C3C2=Nc2cc(C)ccc2N(C)S3(=O)=O)cc1`, the Activity is reported as 12%.

Tested on: L1210
Test: Cell cycle perturbations in mouse L1210 cells assessed as accumulation in G2+M phase after 21 hrs at 1 uM relative to control
Assay type: functional
Details: not given
In the case of `COc1ccc(CCN2C=CC=C3C2=Nc2ccccc2S(=O)(=O)N3C)cc1`, the Activity is reported as 32%.
Work on `COc1ccc(CCN2C=CC=C3C2=Nc2cc(Cl)ccc2N(C)S3(=O)=O)cc1` yielded an Activity of 19%.

Tested on: L1210
Test: Cell cycle perturbations in mouse L1210 cells assessed as accumulation in G1 phase after 21 hrs at 0.5 uM relative to control
Assay type: functional
Details: not given
`COc1ccc(CCN2C=CC=C3C2=Nc2ccc(Cl)cc2N(C)S3(=O)=O)cc1` showed an Activity of 3%.

Tested on: L1210
Test: Cell cycle perturbations in mouse L1210 cells assessed as accumulation in 8N phase after 21 hrs at 2 uM relative to control
Assay type: functional
Details: not given
In short: as §1
Compound `COc1ccc(CCN2C=CC=C3C2=Nc2cc(C)ccc2N(C)S3(=O)=O)cc1` has an Activity of 84%.

Tested on: L1210
Test: Cell cycle perturbations in mouse L1210 cells assessed as accumulation in 8N phase after 21 hrs at 2.5 uM relative to control
Assay type: functional
Details: not given
`COc1ccc(CCN2C=CC=C3C2=Nc2ccc(Cl)cc2S(=O)(=O)N3C)cc1` showed an Activity of 66%.

Tested on: not listed separately
Test: Antiproliferative activity against adriamycin-resistant KB A1 cells
Assay type: functional, Homo sapiens
Details: not given
With `COc1ccc(CCN2C=CC=C3C2=Nc2ccccc2S(=O)(=O)N3C)cc1` the Activity was 0.3 µM.

Tested on: L1210
Test: Cell cycle perturbations in mouse L1210 cells assessed as accumulation in S phase after 21 hrs at 1 uM relative to control
Assay type: functional
Details: not given
For `COc1ccc(CCN2C=CC=C3C2=Nc2ccccc2S(=O)(=O)N3C)cc1`, the Activity was 8%.
Compound `COc1ccc(CCN2C=CC=C3C2=Nc2cc(Cl)ccc2N(C)S3(=O)=O)cc1` has an Activity of 10%.

Tested on: L1210
Test: Cell cycle perturbations in mouse L1210 cells assessed as accumulation in G2+M phase after 21 hrs at 0.2 uM relative to control
Assay type: functional
Details: not given
Compound `COc1ccc(CCN2C=CC=C3C2=Nc2ccccc2N(C)S3(=O)=O)cc1` has an Activity of 17%.

Tested on: L1210
Test: Cell cycle perturbations in mouse L1210 cells assessed as accumulation in S phase after 21 hrs at 0.5 uM relative to control
Assay type: functional
Details: not given
`COc1ccc(CCN2C=CC=C3C2=Nc2ccc(Cl)cc2N(C)S3(=O)=O)cc1` showed an Activity of 6%.

Tested on: L1210
Test: Cell cycle perturbations in mouse L1210 cells assessed as accumulation in 8N phase after 21 hrs at 0.5 uM relative to control
Assay type: functional
Details: not given
Compound `COc1ccc(CCN2C=CC=C3C2=Nc2ccc(Cl)cc2N(C)S3(=O)=O)cc1` has an Activity of 70%.

Tested on: L1210
Test: Cell cycle perturbations in mouse L1210 cells assessed as accumulation in 8N phase after 21 hrs at 0.2 uM relative to control
Assay type: functional
Details: not given
With `COc1ccc(CCN2C=CC=C3C2=Nc2ccccc2N(C)S3(=O)=O)cc1` the Activity was 70%.

Tested on: L1210
Test: Cell cycle perturbations in mouse L1210 cells assessed as accumulation in G1 phase after 21 hrs at 0.2 uM relative to control
Assay type: functional
Details: not given
`COc1ccc(CCN2C=CC=C3C2=Nc2ccccc2N(C)S3(=O)=O)cc1` gave an Activity of 5%.

Tested on: L1210
Test: Cell cycle perturbations in mouse L1210 cells assessed as accumulation in G1 phase after 21 hrs at 2 uM relative to control
Assay type: functional
Details: not given
In short: as §1
In the case of `COc1ccc(CCN2C=CC=C3C2=Nc2cc(C)ccc2N(C)S3(=O)=O)cc1`, the Activity is reported as 2%.

Tested on: A549
Test: Antiproliferative activity against A549 cells
Assay type: functional, Homo sapiens
Details: not given
With `COc1ccc(CCN2C=CC=C3C2=Nc2ccccc2S(=O)(=O)N3C)cc1` the Activity was 0.45 µM.

Tested on: L1210
Test: Cell cycle perturbations in mouse L1210 cells assessed as accumulation in G1 phase after 21 hrs at 2.5 uM relative to control
Assay type: functional
Details: not given
With `COc1ccc(CCN2C=CC=C3C2=Nc2ccc(Cl)cc2S(=O)(=O)N3C)cc1` the Activity was 4%.
